Reference: ChEMBL document CHEMBL1153598, “Syntheses of low-hemolytic antimicrobial gratisin peptides” (Bioorg Med Chem Lett, 2009)
In brackets after ≈: the same amount, converted by molar mass. Non-standard residues stand in square brackets, D forms with d. Residues, ends and D or L forms follow the SMILES beside them. Orn = NCCC[C@H](N)C(=O)O

How the values were obtained:
Staphylococcus aureus = test: Antibiotic activity against Staphylococcus aureus NBRC 12732 by microplate dilution assay; format: functional
Procedure, shortened: (§1)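 Minimum inhibitory concentration determined by microplate dilution, inoculum 10⁶ organisms per ml. Strains tested: Bacillus subtilis NBRC 3513, Bacillus megaterium ATCC 19213, Staphylococcus epidermidis NBRC 12933, Staphylococcus aureus NBRC 12732, Pseudomonas aeruginosa NBRC 3080, Escherichia coli NBRC 12734. MIC reported in µg/mL.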

[1] = tested on: Staphylococcus epidermidis; test: Antibiotic activity against Staphylococcus epidermidis NBRC 12933 by microplate dilution assay; format: functional; procedure, shortened: as §1
Pseudomonas aeruginosa = test: Antibiotic activity against Pseudomonas aeruginosa NBRC 3080 by microplate dilution assay; format: functional; procedure, shortened: as §1
Bacillus subtilis = test: Antibiotic activity against Bacillus subtilis NBRC 3513 by microplate dilution assay; format: functional; procedure, shortened: as §1
[2] = Cytotoxicity against human red blood cells assessed as hemolysis after 30 mins; format: cell-based; conditions: erythrocyte, 0.5 h
Priestia megaterium = test: Antibiotic activity against Bacillus megaterium ATCC 19213 by microplate dilution assay; format: functional; procedure, shortened: as §1
Escherichia coli = test: Antibiotic activity against Escherichia coli NBRC 12734 by microplate dilution assay; format: functional; procedure, shortened: as §1

Compound	MIC (Staphylococcus aureus) [µg/mL]	MIC [1] [µg/mL]	MIC (Pseudomonas aeruginosa) [µg/mL]	MIC (Bacillus subtilis) [µg/mL]	Activity [2]	MIC (Priestia megaterium) [µg/mL]	MIC (Escherichia coli) [µg/mL]
CC(C)C[C@@H]1NC(=O)[C@H](CCCN)NC(=O)[C@H](C(C)C)NC(=O)[C@@H](C(C)C)NC(=O)[C@@H]2CCCN2C(=O)[C@@H](Cc2ccccc2)NC(=O)[C@H](CC(C)C)NC(=O)[C@H](CCCN)NC(=O)[C@H](C(C)C)NC(=O)[C@@H](C(C)C)NC(=O)[C@@H]2CCCN2C(=O)[C@@H](Cc2ccccc2)NC1=O	12.5 (≈ 9.33 µM)	12.5 (≈ 9.33 µM)	> 100	6.25 (≈ 4.67 µM)	Dose-dependent effect	6.25 (≈ 4.67 µM)	> 100
CC(C)C[C@@H]1NC(=O)[C@H](CCCN)NC(=O)[C@H](C(C)C)NC(=O)CNC(=O)[C@@H]2CCCN2C(=O)[C@@H](Cc2ccccc2)NC(=O)[C@H](CC(C)C)NC(=O)[C@H](CCCN)NC(=O)[C@H](C(C)C)NC(=O)CNC(=O)[C@@H]2CCCN2C(=O)[C@@H](Cc2ccccc2)NC1=O	100 (≈ 79.6 µM)	> 100	> 100	100 (≈ 79.6 µM)	Dose-dependent effect	100 (≈ 79.6 µM)	> 100
CCCC[C@H]1NC(=O)[C@@H]2CCCN2C(=O)[C@@H](Cc2ccccc2)NC(=O)[C@H](CC(C)C)NC(=O)[C@H](CCCN)NC(=O)[C@H](C(C)C)NC(=O)[C@@H](CCCC)NC(=O)[C@@H]2CCCN2C(=O)[C@@H](Cc2ccccc2)NC(=O)[C@H](CC(C)C)NC(=O)[C@H](CCCN)NC(=O)[C@H](C(C)C)NC1=O	3.13 (≈ 2.29 µM)	6.25 (≈ 4.57 µM)	50 (≈ 36.6 µM)	6.25 (≈ 4.57 µM)	Dose-dependent effect	6.25 (≈ 4.57 µM)	100 (≈ 73.1 µM)
CC(C)C[C@@H]1NC(=O)[C@H](CCCN)NC(=O)[C@H](C(C)C)NC(=O)[C@@H](CCCNC(=N)N)NC(=O)[C@@H]2CCCN2C(=O)[C@@H](Cc2ccccc2)NC(=O)[C@H](CC(C)C)NC(=O)[C@H](CCCN)NC(=O)[C@H](C(C)C)NC(=O)[C@@H](CCCNC(=N)N)NC(=O)[C@@H]2CCCN2C(=O)[C@@H](Cc2ccccc2)NC1=O	3.13 (≈ 2.15 µM)	6.25 (≈ 4.3 µM)	12.5 (≈ 8.6 µM)	6.25 (≈ 4.3 µM)	Dose-dependent effect	3.13 (≈ 2.15 µM)	12.5 (≈ 8.6 µM)
CCC[C@H]1NC(=O)[C@@H]2CCCN2C(=O)[C@@H](Cc2ccccc2)NC(=O)[C@H](CC(C)C)NC(=O)[C@H](CCCN)NC(=O)[C@H](C(C)C)NC(=O)[C@@H](CCC)NC(=O)[C@@H]2CCCN2C(=O)[C@@H](Cc2ccccc2)NC(=O)[C@H](CC(C)C)NC(=O)[C@H](CCCN)NC(=O)[C@H](C(C)C)NC1=O	12.5 (≈ 9.33 µM)	25 (≈ 18.7 µM)	> 100	12.5 (≈ 9.33 µM)	Dose-dependent effect	12.5 (≈ 9.33 µM)	> 100
CC(C)C[C@@H]1NC(=O)[C@H](CCCN)NC(=O)[C@H](C(C)C)NC(=O)[C@@H](Cc2ccc(O)cc2)NC(=O)[C@@H]2CCCN2C(=O)[C@@H](Cc2ccccc2)NC(=O)[C@H](CC(C)C)NC(=O)[C@H](CCCN)NC(=O)[C@H](C(C)C)NC(=O)[C@@H](Cc2ccc(O)cc2)NC(=O)[C@@H]2CCCN2C(=O)[C@@H](Cc2ccccc2)NC1=O [GRATISIN]	6.25 (≈ 4.26 µM)	12.5 (≈ 8.52 µM)	100 (≈ 68.1 µM)	6.25 (≈ 4.26 µM)	Dose-dependent effect	6.25 (≈ 4.26 µM)	100 (≈ 68.1 µM)
CC(C)C[C@@H]1NC(=O)[C@H](CCCN)NC(=O)[C@H](C(C)C)NC(=O)[C@@H](CO)NC(=O)[C@@H]2CCCN2C(=O)[C@@H](Cc2ccccc2)NC(=O)[C@H](CC(C)C)NC(=O)[C@H](CCCN)NC(=O)[C@H](C(C)C)NC(=O)[C@@H](CO)NC(=O)[C@@H]2CCCN2C(=O)[C@@H](Cc2ccccc2)NC1=O	100 (≈ 76 µM)	> 100	> 100	> 100	Dose-dependent effect	> 100	> 100
CC(C)C[C@@H]1NC(=O)[C@H](CCCN)NC(=O)[C@H](C(C)C)NC(=O)[C@@H]([C@H](C)O)NC(=O)[C@@H]2CCCN2C(=O)[C@@H](Cc2ccccc2)NC(=O)[C@H](CC(C)C)NC(=O)[C@H](CCCN)NC(=O)[C@H](C(C)C)NC(=O)[C@@H]([C@H](C)O)NC(=O)[C@@H]2CCCN2C(=O)[C@@H](Cc2ccccc2)NC1=O [listing 1 of 2 here]	–	–	–	–	Dose-dependent effect	–	–
CC(C)C[C@@H]1NC(=O)[C@H](CCCN)NC(=O)[C@H](C(C)C)NC(=O)[C@@H]2CCCN2C(=O)[C@@H](Cc2ccccc2)NC(=O)[C@H](CC(C)C)NC(=O)[C@H](CCCN)NC(=O)[C@H](C(C)C)NC(=O)[C@@H]2CCCN2C(=O)[C@@H](Cc2ccccc2)NC1=O [GRAMICIDIN S] (cyclo(L[dF]PV[Orn]L[dF]PV[Orn]))	3.13 (≈ 2.74 µM)	3.13 (≈ 2.74 µM)	25 (≈ 21.9 µM)	3.13 (≈ 2.74 µM)	Dose-dependent effect	3.13 (≈ 2.74 µM)	25 (≈ 21.9 µM)
CC(C)C[C@@H]1NC(=O)[C@H](CCCN)NC(=O)[C@H](C(C)C)NC(=O)[C@@H](CCC(N)=O)NC(=O)[C@@H]2CCCN2C(=O)[C@@H](Cc2ccccc2)NC(=O)[C@H](CC(C)C)NC(=O)[C@H](CCCN)NC(=O)[C@H](C(C)C)NC(=O)[C@@H](CCC(N)=O)NC(=O)[C@@H]2CCCN2C(=O)[C@@H](Cc2ccccc2)NC1=O	25 (≈ 17.9 µM)	25 (≈ 17.9 µM)	> 100	12.5 (≈ 8.94 µM)	Dose-dependent effect	12.5 (≈ 8.94 µM)	> 100
CC(C)C[C@@H]1NC(=O)[C@H](CCCN)NC(=O)[C@H](C(C)C)NC(=O)[C@@H](Cc2cnc[nH]2)NC(=O)[C@@H]2CCCN2C(=O)[C@@H](Cc2ccccc2)NC(=O)[C@H](CC(C)C)NC(=O)[C@H](CCCN)NC(=O)[C@H](C(C)C)NC(=O)[C@@H](Cc2cnc[nH]2)NC(=O)[C@@H]2CCCN2C(=O)[C@@H](Cc2ccccc2)NC1=O	12.5 (≈ 8.83 µM)	25 (≈ 17.7 µM)	> 100	12.5 (≈ 8.83 µM)	Dose-dependent effect	12.5 (≈ 8.83 µM)	> 100
CC(C)C[C@@H]1NC(=O)[C@H](CCCN)NC(=O)[C@H](C(C)C)NC(=O)[C@@H](CC(C)C)NC(=O)[C@@H]2CCCN2C(=O)[C@@H](Cc2ccccc2)NC(=O)[C@H](CC(C)C)NC(=O)[C@H](CCCN)NC(=O)[C@H](C(C)C)NC(=O)[C@@H](CC(C)C)NC(=O)[C@@H]2CCCN2C(=O)[C@@H](Cc2ccccc2)NC1=O	12.5 (≈ 9.14 µM)	12.5 (≈ 9.14 µM)	100 (≈ 73.1 µM)	6.25 (≈ 4.57 µM)	Dose-dependent effect	6.25 (≈ 4.57 µM)	> 100
CC(C)C[C@@H]1NC(=O)[C@H](CCCN)NC(=O)[C@H](C(C)C)NC(=O)[C@@H](CCCN)NC(=O)[C@@H]2CCCN2C(=O)[C@@H](Cc2ccccc2)NC(=O)[C@H](CC(C)C)NC(=O)[C@H](CCCN)NC(=O)[C@H](C(C)C)NC(=O)[C@@H](CCCN)NC(=O)[C@@H]2CCCN2C(=O)[C@@H](Cc2ccccc2)NC1=O	6.25 (≈ 4.56 µM)	6.25 (≈ 4.56 µM)	25 (≈ 18.3 µM)	6.25 (≈ 4.56 µM)	Dose-dependent effect	6.25 (≈ 4.56 µM)	25 (≈ 18.3 µM)
CC(C)C[C@@H]1NC(=O)[C@H](CCCN)NC(=O)[C@H](C(C)C)NC(=O)[C@@H](Cc2ccccc2)NC(=O)[C@@H]2CCCN2C(=O)[C@@H](Cc2ccccc2)NC(=O)[C@H](CC(C)C)NC(=O)[C@H](CCCN)NC(=O)[C@H](C(C)C)NC(=O)[C@@H](Cc2ccccc2)NC(=O)[C@@H]2CCCN2C(=O)[C@@H](Cc2ccccc2)NC1=O	12.5 (≈ 8.71 µM)	12.5 (≈ 8.71 µM)	100 (≈ 69.6 µM)	6.25 (≈ 4.35 µM)	Dose-dependent effect	6.25 (≈ 4.35 µM)	> 100
CC(C)C[C@@H]1NC(=O)[C@H](CCCN)NC(=O)[C@H](C(C)C)NC(=O)[C@@H]([C@H](C)O)NC(=O)[C@@H]2CCCN2C(=O)[C@@H](Cc2ccccc2)NC(=O)[C@H](CC(C)C)NC(=O)[C@H](CCCN)NC(=O)[C@H](C(C)C)NC(=O)[C@@H]([C@H](C)O)NC(=O)[C@@H]2CCCN2C(=O)[C@@H](Cc2ccccc2)NC1=O [listing 2 of 2 here]	50 (≈ 37.2 µM)	100 (≈ 74.4 µM)	> 100	100 (≈ 74.4 µM)	–	100 (≈ 74.4 µM)	> 100
CC(C)C[C@@H]1NC(=O)[C@H](CCCN)NC(=O)[C@H](C(C)C)NC(=O)[C@@H](CCCCN)NC(=O)[C@@H]2CCCN2C(=O)[C@@H](Cc2ccccc2)NC(=O)[C@H](CC(C)C)NC(=O)[C@H](CCCN)NC(=O)[C@H](C(C)C)NC(=O)[C@@H](CCCCN)NC(=O)[C@@H]2CCCN2C(=O)[C@@H](Cc2ccccc2)NC1=O	6.25 (≈ 4.47 µM)	6.25 (≈ 4.47 µM)	12.5 (≈ 8.94 µM)	6.25 (≈ 4.47 µM)	Dose-dependent effect	6.25 (≈ 4.47 µM)	25 (≈ 17.9 µM)
CC(C)C[C@@H]1NC(=O)[C@H](CCCN)NC(=O)[C@H](C(C)C)NC(=O)[C@@H](CCC(=O)O)NC(=O)[C@@H]2CCCN2C(=O)[C@@H](Cc2ccccc2)NC(=O)[C@H](CC(C)C)NC(=O)[C@H](CCCN)NC(=O)[C@H](C(C)C)NC(=O)[C@@H](CCC(=O)O)NC(=O)[C@@H]2CCCN2C(=O)[C@@H](Cc2ccccc2)NC1=O	> 100	> 100	> 100	> 100	Dose-dependent effect	> 100	> 100
CC(C)C[C@@H]1NC(=O)[C@H](CCCN)NC(=O)[C@H](C(C)C)NC(=O)[C@@H](C)NC(=O)[C@@H]2CCCN2C(=O)[C@@H](Cc2ccccc2)NC(=O)[C@H](CC(C)C)NC(=O)[C@H](CCCN)NC(=O)[C@H](C(C)C)NC(=O)[C@@H](C)NC(=O)[C@@H]2CCCN2C(=O)[C@@H](Cc2ccccc2)NC1=O (cyclo(L[dF]P[dA]V[Orn]L[dF]P[dA]V[Orn]))	12.5 (≈ 9.74 µM)	25 (≈ 19.5 µM)	> 100	12.5 (≈ 9.74 µM)	Dose-dependent effect	12.5 (≈ 9.74 µM)	> 100
